Drawing on BindingDB's records for doi:10.1021/jm801330n (University of Siena, 2009), this text covers koff for 1 molecule.

The assay deals with Reverse transcriptase (Human immunodeficiency virus 1, UniProt Q9WKE8). Nature of the assay: Binding affinity to HIV1 reverse transcriptase treated for 3 mins by surface plasmon resonance. In a few lines: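 Kinetic titration SPR at 25 °C against an RT surface, with an untreated dextran surface as reference. Running buffer: 10 mM Hepes, 150 mM NaCl, 3.4 mM EDTA, 0,01% P20, 4% DMSO, pH 7.5. Five sequential 3-min injections at 50 µL·min^-1 (0.075–1.2 µM, 2-fold steps), each followed by 2-min dissociation, and a final 20-min dissociation. Data were double-referenced.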

Take `COc1ccc([C@@H]2C[C@H]2CSc2nc([C@H](C)c3c(F)cccc3F)c(C)c(=O)[nH]2)cc1`: the off-rate (koff) turned out to be 2.1e-05 s⁻¹.

As a reminder, the koff is the rate constant with which the complex falls apart.
